Screens deposited in PubChem BioAssay by Sanford-Burnham Center for Chemical Genomics.
tim23-1 inh: growth inhibitors of tim23-1 mutant yeast, primary screen, luminescence, uHTS. S. cerevisiae tim23-1 growth, BacTiter-Glo luminescence, 24 h. actives 1.3% (n = 330,000). inhibition, % at 20 µM;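 active means growth inhibition of the mutant yeast at or above 50%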;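 further: temperature-sensitive mutant grown at 25 °C; plate controls were DMSO-treated mutant yeast for no effect and medium wells lacking yeast for full effect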
tim10-1 inh: growth inhibitors of tim10-1 mutant yeast, primary screen, luminescence, uHTS; S. cerevisiae tim10-1 ts strain growth, BacTiter-Glo, 24 h; inhibition, % at 20 µM; actives 2.2% (n = 330,000);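 active means inhibition of at least 40%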;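 further: mutant grown at 25 °C; 0% = DMSO wells with yeast and 100% = wells holding no yeast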
UPR XBP1 act: activators of adaptive XBP1 UPR arm, primary screen, cell-based, CHO-XBP1 luciferase reporter, luminescence, uHTS; actives 0.33% (n = 330,000); AID 463104, 2010; IRE1-XBP1 UPR activation; percent of tunicamycin response, DMSO as zero; activation, % at 20 µM;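 active means versus positive control, 20 µM dose yields 30% or more activation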;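 further: 100% = tunicamycin at 10 µg/mL and 0% = DMSO only wells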
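Test system: CHO-XBP1 luciferase reporter cells | Buffer or medium: Serum-containing F12 medium, 10% FBS | Schedule: 6 h compound exposure at 37 °C, 5% CO2 | Detection: Steady-Glo luciferase glow luminescence, 10 min after reagent addition | Read-out basis: Activation, % of tunicamycin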
UPR CHOP act: activators of apoptotic CHOP UPR arm, primary screen, cell-based, CHO-CHOP luciferase reporter, luminescence, uHTS; AID 449763, 2010; activation, % at 10 µM; actives 0.34% (n = 330,000); UPR activation; percent of tunicamycin response over DMSO baseline;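 active means at 10 µM dose, activation of 40% or more, normalized to positive control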;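 further: 100% = tunicamycin at 10 µg/mL and 0% = DMSO alone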
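assay system = CHO CHOP reporter cells | amount = 500 CHO-CHOP cells per well | buffer or medium = F12 with 10% FBS | incubation = 16-18 h cell attachment, then 6 h compound exposure, 37 °C | detection = luminescence read with Steady-Glo | read-out = percent activation relative to tunicamycin control | controls = tunicamycin high control, DMSO low control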
TIM10 inh: growth inhibitors of isogenic TIM10 control yeast, primary screen, counter-screen for tim10-1 yeast inhibitor project, luminescence, uHTS | S. cerevisiae TIM10 strain growth, BacTiter-Glo luminescence, 24 h | inhibition, % at 10 µM | AID 463195, 2010 | actives 1.4% (n = 330,000);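 active means inhibition of 40% or more at the single tested concentration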;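 further: wild-type TIM10 isogenic control strain grown at permissive 25 °C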
tim10-1 conf: growth inhibitors of tim10-1 mutant yeast, confirmation, single concentration, luminescence, S. cerevisiae; S. cerevisiae tim10-1 ts strain growth, BacTiter-Glo, 24 h; actives 56% (n = 7,400); shares compounds with tim10-1 inh; inhibition, % at 20 µM;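 active means inhibition of yeast growth at or above a set limit in either of two repeat tests at 20 µM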;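 further: tim10-1 mutant grown at permissive 25 °C to find synthetic lethal compounds; 0% = DMSO yeast wells and 100% = medium wells without yeast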
tim10 confirm: growth inhibitors of wild-type TIM10 yeast, confirmation, counter-screen for tim10-1 synthetic lethality project, single concentration, luminescence, S. cerevisiae. shares compounds with TIM10 inh. S. cerevisiae tim10 strain growth, BacTiter-Glo luminescence, 24 h. inhibition, % at 10 µM. actives 63% (n = 4,600);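 active means inhibition of yeast growth at or above a set limit in either of two replicates at 10 µM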;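 further: this counterscreen used the strain with wild-type TIM10; 0% = yeast with DMSO and 100% = medium wells lacking yeast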
Starred values were filed as active, the others as inactive; x = no result given. Compounds with a hit are over-represented: about 3.9% of the library has one in this group of screens.

SMILES	tim23-1 inh	tim10-1 inh	UPR XBP1 act	UPR CHOP act	TIM10 inh	tim10-1 conf	tim10 confirm
COc1ccc(-c2csc(Nc3ncccc3C)n2)cc1OC	13	25	7	3	6	x	x
CC(C)(C)c1cc(OC(=O)c2ccccc2F)ccc1O	36	45*	0	1	48*	24	43*
CC(C)(C)c1ccc(NC(=S)NCc2cccs2)cc1	45	54*	6	0	46*	40*	33*
CC1(C)Cc2c(cnn2-c2cccc(F)c2)C(NC(=O)Cn2cccn2)C1 (stereo not drawn)	21	16	-4	2	16	x	x
CC(C)CN(C(=O)COc1ccc(Br)cc1C=O)C1CCS(=O)(=O)C1 (stereo not drawn)	-1	12	-1	-1	15	x	x
Cc1nc2ccccc2n1/N=C/c1ccc([N+](=O)[O-])o1	27	74*	4	21	78*	72*	88*
Cc1cccc(C)c1N=Cc1c(O)n(-c2nccs2)c(=O)c2ccccc12	48	46*	1	3	55*	41*	-3
S=C(NCCN1CCOCC1)N/N=C/c1c2ccccc2cc2ccccc12	30	57*	2	0	42*	43*	-18
Cc1ccc(C(C)C)c(OCC(=O)NN=C2CCCC(=O)C2)c1	7	-16	2	-1	-7	x	x
S=C(NCCSCc1ccc(Cl)cc1)Nc1ccccc1	45	42*	-1	-1	52*	34*	-19
COc1ccc(NC(=O)c2ccc([N+](=O)[O-])s2)c([N+](=O)[O-])c1	11	6	-1	-1	15	x	x
COc1cc2c(cc1OC)C(c1ccc(Cl)cc1)=NCC2	-4	-2	2	0	8	x	x
CCN(CC)/C(Sc1ccccc1)=C(/C(Cl)=C(Cl)Cl)[N+](=O)[O-]	39	46*	10	2	42*	33*	35*
CN(C)Cc1nc2ccccc2c(=O)n1CC#N	5	16	5	1	12	x	x
COc1ccc(C(=O)OCC(=O)Nc2ccc3c(c2)OCO3)cc1S(=O)(=O)N1CCOCC1	0	-14	2	0	1	x	x
COc1cc(NC(=O)c2ccc(N3CC4CC(C3)c3cccc(=O)n3C4)c(NC(=O)c3ccncc3)c2)cc(OC)c1OC (stereo not drawn)	1	11	-2	1	0	x	x
COc1ccc(CN(CCC(C)C)S(=O)(=O)c2ccccc2Br)cc1	34	21	1	1	-21	x	x
N/C(=N\OC(=O)CCCOc1ccc(Cl)cc1Cl)c1ccncc1	6	54*	1	2	43*	30*	4
CCC1(CC)Cc2ccccc2-c2nc(CN(C)C)[nH]c(=O)c21	38	29	-3	0	20	x	x
COC(=O)c1ccc(CN2CCCC(C(=O)c3ccccc3OC)C2)cc1 (stereo not drawn)	16	9	-6	-2	12	x	x
COc1cccc2oc(-c3ccco3)cc(=O)c12	41	45*	0	10	47*	26	40*
Cc1cccc(NC(=S)NNC(=O)c2cc3c(s2)CCC(C)C3)c1C (stereo not drawn)	30	59*	-1	0	51*	39*	32*
COc1cccc(Nc2nc(-c3sc(N)nc3C)cs2)c1	23	15	0	9	10	x	x
N#Cc1cccc2c1-c1ccccc1/C2=N/NC(N)=S	40	52*	4	7	47*	41*	56*
N/C(=N\OC(=O)c1ccc(Br)cc1)c1ccccc1	40	55*	-3	-1	50*	52*	67*
SMILES	tim23-1 inh	tim10-1 inh	UPR XBP1 act	UPR CHOP act	TIM10 inh	tim10-1 conf	tim10 confirm
O=C(O)CN(Cc1ccccc1)S(=O)(=O)c1ccc2c(c1)OCCO2	0	-9	-3	2	5	x	x
CC(C)Cc1nc2oc3c(NCc4cccnc4)ncnc3c2c2c1CCC2	-13	23	4	-1	-4	x	x
Cc1ccc(Nc2ncccc2C(=O)NCc2cccs2)c(C)c1	36	49*	-3	-1	51*	33*	39*
COc1ccc(CC(=O)O/N=C(\N)Cc2cccc3ccccc23)cc1	16	44*	2	-2	48*	50*	53*
O=C(NCCCN1CCOCC1)c1c(O)c2cc(Br)cc(Br)c2[nH]c1=O	46	51*	15	35	67*	47*	74*
S=P(N1CC1)(N1CC1)N1CC1	1	1	-2	3	6	x	x
COc1ccc(Cl)cc1NC(=O)CN(C)CC(=O)Nc1cc(OC)c(OC)c(OC)c1	9	21	-1	-1	1	x	x
Cc1ccsc1CN(C)C(=O)CN1C(=O)NC2(CCCCC2C)C1=O (stereo not drawn)	3	25	-2	0	0	x	x
c1ccc(Nc2cccc(Nc3ccccc3)n2)cc1	39	64*	3	5	60*	57*	-10
N#C/C(=C\c1ccc(Cl)s1)C(=O)N1CCN(c2ccccc2)CC1	18	12	-2	-2	6	x	x
Cc1cccc(NC(=O)c2cc3n(n2)C(C(F)(F)F)CC(c2ccc4c(c2)OCO4)N3)c1 (stereo not drawn)	42	41*	-3	2	62*	47*	60*
CC(C)C(NC(=O)c1c(F)cccc1F)C(=O)NCc1ccc(S(=O)(=O)N2CCOCC2)cc1 (stereo not drawn)	0	-11	0	-2	8	x	x
O=C1S/C(=C\c2ccc(N3CCOCC3)o2)C(=O)N1Cc1c(F)cccc1Cl	21	34	2	3	23	x	x
COc1ccc(C(=O)Sc2nncc3ccccc23)cc1	48	45*	0	-1	42*	18	41*
COc1ccc(NC(=O)c2cccc(S(=O)(=O)N3CCc4ccccc43)c2)cn1	24	46*	1	3	45*	41*	40*
O=C(Nc1ccc2c(c1)oc1ccccc12)c1cccnc1	44	-19	5	6	21	x	x
CN(Cc1ccccc1)C(=C(Cl)Cl)C(=C1NCCN1)[N+](=O)[O-]	0	-12	-3	0	-8	x	x
